Results published in ChEMBL document CHEMBL5058577, “EUbOPEN Chemogenomics Library 2 (Multiplex)” (2022).

System: Fibroblast
Assay: Multiplex assay against human fibroblast
Type: toxicity, cell-based
How it was run: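 Tubulin, mitochondrial-mass and membrane-permeability phenotypes are per cents of healthy-nucleus cells. Cells were gated by CellPathfinder machine learning into Hoechst high-intensity objects or normal cells, normal cells into healthy, pyknosed or fragmented nuclei, and pyknosed cells into mitotic or apoptotic. Before that, live cells stained at seeding with Hoechst33342, BioTracker Green Microtubule Cytoskeleton Dye, MitoTracker Red and Annexin V Alexa Fluor 680 were imaged on a CQ1 microscope at 37°C and 5% CO2 after compound addition.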

[1] = 12 h, 1 µM, compound concentration 1 uM, replicate 1
[2] = 12 h, 1 µM, compound concentration 1 uM, replicate 2
[3] = 12 h, 10 µM, compound concentration 10 uM, replicate 1
[4] = 12 h, 10 µM, compound concentration 10 uM, replicate 2
[5] = 24 h, 1 µM, compound concentration 1 uM, replicate 1
[6] = 24 h, 1 µM, compound concentration 1 uM, replicate 2
[7] = 24 h, 10 µM, compound concentration 10 uM, replicate 1
[8] = 24 h, 10 µM, compound concentration 10 uM, replicate 2
[9] = 48 h, 1 µM, compound concentration 1 uM, replicate 1
[10] = 48 h, 1 µM, compound concentration 1 uM, replicate 2
[11] = 48 h, 10 µM, compound concentration 10 uM, replicate 1
[12] = 48 h, 10 µM, compound concentration 10 uM, replicate 2

With `CC(C)(O)C(=O)N1CCN(c2ccc(C(F)(F)F)c(C3=C(c4c[nH]c5ccccc45)C(=O)NC3=O)c2)CC1` the “Population Apoptotic (%)” value [1] was 41%, the “Population Fragmented Nuclei (%)” value [1] was 14% and the “Population Healthy Nuclei (%)” value [1] was 68%. For the same molecule, the “Population Hoechst High Intensity Objects (%)” value [1] was 2%, the “Population Membrane Permeable-Phenotype (%)” value [1] was 0% and the “Population Mitochondria Different-Phenotype (%)” value [1] was 9%. For the same molecule, the “Population Mitotic Cells (%)” value [1] was 58%, the “Population Normal (%)” value [1] was 97% and the “Population Pyknosed Nuclei (%)” value [1] was 17%. The “Population Tubulin-Different-Phenotype (%)” value [1] was 30%, the “Total Cell Count” value [1] was 144 and the “Population Apoptotic (%)” value [2] was 32%. For the same molecule, the “Population Fragmented Nuclei (%)” value [2] was 30%, the “Population Healthy Nuclei (%)” value [2] was 46% and the “Population Hoechst High Intensity Objects (%)” value [2] was 5%. For the same molecule, the “Population Membrane Permeable-Phenotype (%)” value [2] was 5%, the “Population Mitochondria Different-Phenotype (%)” value [2] was 5% and the “Population Mitotic Cells (%)” value [2] was 67%. For the same molecule, the “Population Normal (%)” value [2] was 94%, the “Population Pyknosed Nuclei (%)” value [2] was 22% and the “Population Tubulin-Different-Phenotype (%)” value [2] was 56%. The “Total Cell Count” value [2] was 170, the “Population Apoptotic (%)” value [3] was 33% and the “Population Fragmented Nuclei (%)” value [3] was 17%. The “Population Healthy Nuclei (%)” value [3] was 50%, the “Population Hoechst High Intensity Objects (%)” value [3] was 4% and the “Population Membrane Permeable-Phenotype (%)” value [3] was 1%. The “Population Mitochondria Different-Phenotype (%)” value [3] was 25%, the “Population Mitotic Cells (%)” value [3] was 66% and the “Population Normal (%)” value [3] was 96%. For the same molecule, the “Population Pyknosed Nuclei (%)” value [3] was 32%, the “Population Tubulin-Different-Phenotype (%)” value [3] was 83% and the “Total Cell Count” value [3] was 125. For the same molecule, the “Population Apoptotic (%)” value [4] was 35%, the “Population Fragmented Nuclei (%)” value [4] was 26% and the “Population Healthy Nuclei (%)” value [4] was 31%. For the same molecule, the “Population Hoechst High Intensity Objects (%)” value [4] was 6%, the “Population Membrane Permeable-Phenotype (%)” value [4] was 15% and the “Population Mitochondria Different-Phenotype (%)” value [4] was 10%. For the same molecule, the “Population Mitotic Cells (%)” value [4] was 64%, the “Population Normal (%)” value [4] was 93% and the “Population Pyknosed Nuclei (%)” value [4] was 42%. For the same molecule, the “Population Tubulin-Different-Phenotype (%)” value [4] was 90%, the “Total Cell Count” value [4] was 137 and the “Population Apoptotic (%)” value [5] was 50%. The “Population Fragmented Nuclei (%)” value [5] was 22%, the “Population Healthy Nuclei (%)” value [5] was 61% and the “Population Hoechst High Intensity Objects (%)” value [5] was 1%. The “Population Membrane Permeable-Phenotype (%)” value [5] was 0%, the “Population Mitochondria Different-Phenotype (%)” value [5] was 3% and the “Population Mitotic Cells (%)” value [5] was 50%. For the same molecule, the “Population Normal (%)” value [5] was 98%, the “Population Pyknosed Nuclei (%)” value [5] was 16% and the “Population Tubulin-Different-Phenotype (%)” value [5] was 40%. For the same molecule, the “Total Cell Count” value [5] was 161, the “Population Apoptotic (%)” value [6] was 31% and the “Population Fragmented Nuclei (%)” value [6] was 31%. The “Population Healthy Nuclei (%)” value [6] was 45%, the “Population Hoechst High Intensity Objects (%)” value [6] was 8% and the “Population Membrane Permeable-Phenotype (%)” value [6] was 2%. For the same molecule, the “Population Mitochondria Different-Phenotype (%)” value [6] was 8%, the “Population Mitotic Cells (%)” value [6] was 68% and the “Population Normal (%)” value [6] was 91%. The “Population Pyknosed Nuclei (%)” value [6] was 23%, the “Population Tubulin-Different-Phenotype (%)” value [6] was 58% and the “Total Cell Count” value [6] was 176. For the same molecule, the “Population Apoptotic (%)” value [7] was 26%, the “Population Fragmented Nuclei (%)” value [7] was 24% and the “Population Healthy Nuclei (%)” value [7] was 40%. The “Population Hoechst High Intensity Objects (%)” value [7] was 7%, the “Population Membrane Permeable-Phenotype (%)” value [7] was 2% and the “Population Mitochondria Different-Phenotype (%)” value [7] was 30%. The “Population Mitotic Cells (%)” value [7] was 73%, the “Population Normal (%)” value [7] was 92% and the “Population Pyknosed Nuclei (%)” value [7] was 34%. For the same molecule, the “Population Tubulin-Different-Phenotype (%)” value [7] was 79%, the “Total Cell Count” value [7] was 131 and the “Population Apoptotic (%)” value [8] was 36%. For the same molecule, the “Population Fragmented Nuclei (%)” value [8] was 27%, the “Population Healthy Nuclei (%)” value [8] was 33% and the “Population Hoechst High Intensity Objects (%)” value [8] was 3%. For the same molecule, the “Population Membrane Permeable-Phenotype (%)” value [8] was 6%, the “Population Mitochondria Different-Phenotype (%)” value [8] was 20% and the “Population Mitotic Cells (%)” value [8] was 63%. The “Population Normal (%)” value [8] was 96%, the “Population Pyknosed Nuclei (%)” value [8] was 39% and the “Population Tubulin-Different-Phenotype (%)” value [8] was 90%. The “Total Cell Count” value [8] was 138, the “Population Apoptotic (%)” value [9] was 64% and the “Population Fragmented Nuclei (%)” value [9] was 21%. The “Population Healthy Nuclei (%)” value [9] was 61%, the “Population Hoechst High Intensity Objects (%)” value [9] was 5% and the “Population Membrane Permeable-Phenotype (%)” value [9] was 0%. The “Population Mitochondria Different-Phenotype (%)” value [9] was 12%, the “Population Mitotic Cells (%)” value [9] was 36% and the “Population Normal (%)” value [9] was 94%. The “Population Pyknosed Nuclei (%)” value [9] was 17%, the “Population Tubulin-Different-Phenotype (%)” value [9] was 38% and the “Total Cell Count” value [9] was 155. The “Population Apoptotic (%)” value [10] was 41%, the “Population Fragmented Nuclei (%)” value [10] was 33% and the “Population Healthy Nuclei (%)” value [10] was 37%. For the same molecule, the “Population Hoechst High Intensity Objects (%)” value [10] was 7%, the “Population Membrane Permeable-Phenotype (%)” value [10] was 1% and the “Population Mitochondria Different-Phenotype (%)” value [10] was 15%. For the same molecule, the “Population Mitotic Cells (%)” value [10] was 58%, the “Population Normal (%)” value [10] was 92% and the “Population Pyknosed Nuclei (%)” value [10] was 28%. For the same molecule, the “Population Tubulin-Different-Phenotype (%)” value [10] was 67%, the “Total Cell Count” value [10] was 165 and the “Population Apoptotic (%)” value [11] was 54%. For the same molecule, the “Population Fragmented Nuclei (%)” value [11] was 33%, the “Population Healthy Nuclei (%)” value [11] was 27% and the “Population Hoechst High Intensity Objects (%)” value [11] was 12%. For the same molecule, the “Population Membrane Permeable-Phenotype (%)” value [11] was 0%, the “Population Mitochondria Different-Phenotype (%)” value [11] was 53% and the “Population Mitotic Cells (%)” value [11] was 45%. The “Population Normal (%)” value [11] was 87%, the “Population Pyknosed Nuclei (%)” value [11] was 38% and the “Population Tubulin-Different-Phenotype (%)” value [11] was 93%. For the same molecule, the “Total Cell Count” value [11] was 123, the “Population Fragmented Nuclei (%)” value [12] was 35% and the “Population Healthy Nuclei (%)” value [12] was 25%. The “Population Hoechst High Intensity Objects (%)” value [12] was 6%, the “Population Membrane Permeable-Phenotype (%)” value [12] was 10% and the “Population Mitochondria Different-Phenotype (%)” value [12] was 30%. The “Population Normal (%)” value [12] was 93%, the “Population Pyknosed Nuclei (%)” value [12] was 40% and the “Population Tubulin-Different-Phenotype (%)” value [12] was 83%. The “Total Cell Count” value [12] was 129.
